For orientation: pKi means −log10 of the Ki, conventionally taken in molar units.

Here are results for 8 compounds from ChEMBL document CHEMBL1124804, “Substituted vitamin K epoxide analogues. New competitive inhibitors and substrates of vitamin K1 epoxide reductase” (J Med Chem, 1990).

pKi: −log10 of the molar value.

The target in this assay is T1, Vitamin K epoxide reductase complex subunit 1 (Bos taurus, UniProt Q6B4J2).
T1 sequence (Q6B4J2 whole entry): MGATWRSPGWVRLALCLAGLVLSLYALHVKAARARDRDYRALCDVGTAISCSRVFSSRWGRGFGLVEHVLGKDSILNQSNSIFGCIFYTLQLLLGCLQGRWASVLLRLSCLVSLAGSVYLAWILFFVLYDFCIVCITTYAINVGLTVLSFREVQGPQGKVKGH
In words: Apparent kinetic constant for Vitamin K epoxide reductase. Summed up:
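Beef liver microsomes (0.8 mg) as vitamin K1 epoxide reductase source, 0.02% Emulgen 911. Vitamin K1 epoxide varied (10, 12.5, 16.5, 25, 40 μM) with 5 mM DTT, analogue at 0, 20, 40, 60 μM. Double-reciprocal plots built; Ki taken from replots of Km,app against analogue concentration. Also run at 40 μM epoxide with DTT varied 0.33–2.0 mM.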

In the case of `C/C(=C\CC12OC1(CO)C(=O)c1ccccc1C2=O)CCCC(C)CCCC(C)CCCC(C)C` (stereo not drawn), the pKi was 5.10.
As for `C/C(=C\CC12OC1(CF)C(=O)c1ccccc1C2=O)CCCC(C)CCCC(C)CCCC(C)C` (stereo not drawn), the pKi is 4.77.
For the compound `CC(C)CCCC(C)CCCC(C)CCCC(C)CC(O)C12OC1(C)C(=O)c1ccccc1C2=O` (stereo not drawn), the negative-log Ki (pKi) is 4.20.
`C/C(=C\CC12OC1(CCl)C(=O)c1ccccc1C2=O)CCCC(C)CCCC(C)CCCC(C)C` (stereo not drawn): the negative logarithm of the Ki (pKi) was 4.13.
Regarding `C/C(=C\CC12OC1(C(F)F)C(=O)c1ccccc1C2=O)CCCC(C)CCCC(C)CCCC(C)C` (stereo not drawn), the pKi was 4.20.
For the compound `CC(C)CCCC(C)CCCC(C)CCCC(C)CC(F)C12OC1(C)C(=O)c1ccccc1C2=O` (stereo not drawn), the pKi was 4.00.
`C/C(=C\C(O)C12OC1(C)C(=O)c1ccccc1C2=O)CCCC(C)CCCC(C)CCCC(C)C` (stereo not drawn): the negative-log Ki (pKi) was 4.37.
`C/C(=C\CC12OC1(C=O)C(=O)c1ccccc1C2=O)CCCC(C)CCCC(C)CCCC(C)C` (stereo not drawn): the pKi is 4.59.
